Consider 1 molecule from ChEMBL document CHEMBL1932987, “Straightforward palladium-mediated synthesis and biological evaluation of benzo[j]phenanthridine-7,12-diones as anti-tuberculosis agents” (Eur J Med Chem, 2012).

The assay relates to Mycobacterium tuberculosis. Put plainly: Antimycobacterial activity against multi-drug resistant Mycobacterium tuberculosis LAM-1 after 1 to 6 days by BACTEC 460-TB assay. The format is functional. In outline:
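Drug-resistant clinical LAM-1 isolate of M.tb. (resistant to isoniazid, rifampicin, rifabutin, prothionamid) tested in the BACTEC 460-TB radiometric system. Growth index read over time and compared with an untreated control and with a 100-fold diluted inoculum to derive MIC99. Isoniazid run in parallel to confirm resistance.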

Each structure is given as a SMILES string. Values after ≈ are worked out from the molar mass of the structure shown.

As to `Cc1ccc2c3c(cnc2c1)C(=O)c1ccccc1C3=O`, the MIC99 turned out to be 0.71 µM (≈ 0.194 µg/mL). In other words, the sub-micromolar range.

Usually MIC99 stands for the lowest concentration that inhibits either 99% of growth or 99% of the strains tested, depending on the study. Low readings indicate greater potency, high ones weaker potency.
